{"source": "paper PMC7501995", "about": "(Cell metabolism, 2020)", "key": {"[1]": {"tested_on": "TXNIP expression in primary mouse islets", "experiment": "TXNIP expression by qPCR in primary mouse islets at high glucose", "assay_type": "cell-based", "conditions": "25 mM glucose, 1 μM, 24 h", "method_in_brief": "(§1)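 INS-1 cells, C57BL/6J mouse islets (collagenase XI-isolated) or human islets (at least three donors, same-donor controls) kept overnight in 5 mM glucose RPMI 1640. Then incubated 24 h in 25 mM glucose RPMI 1640 with or without 1 µM test compound. TXNIP and related mRNAs measured by qRT-PCR; n = 6 (INS-1) or 3 (mouse islets) independent experiments.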"}, "αTC1-6 alpha cells": {"tested_on": "αTC1-6 alpha cells", "experiment": "Alpha cell glucagon expression and secretion", "assay_type": "cell-based, mouse", "conditions": "αTC1-6 cells", "method_in_brief": "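αTC1-6 mouse alpha cells grown in DMEM with 10% FBS, 16.7 mM glucose, 1 mM sodium pyruvate and 15 mM HEPES at 37°C, 5% CO2. Cells exposed to 5 µM test compound or vehicle for 1 h. Low-glucose secretion run at 1.67 mM glucose. Secreted glucagon measured by mouse glucagon ELISA; protein measured by BCA assay.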"}, "human TXNIP promoter": {"tested_on": "human TXNIP promoter", "assay_type": "cell-based", "conditions": "INS-1 cells, 25 mM glucose, 5 μM, 24 h", "method_in_brief": "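INS-1 cells transfected with SV40-E-box or SV40-Control firefly plasmid (0.4 µg/mL) plus pRL-TK renilla control (10 ng/mL). After 18 h, switched to 5 mM glucose for 6 h, then to 25 mM glucose. Treated with or without 5 µM test compound for 24 h. Read by dual-luciferase assay; n = 6 independent experiments.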"}, "[2]": {"tested_on": "TXNIP protein levels in INS-1 cells", "experiment": "TXNIP protein immunoblotting in INS-1 cells", "assay_type": "cell-based, rat", "conditions": "24h", "method_in_brief": "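Rat INS-1 beta-like cells were grown at 37°C in humidified 5% CO2. Whole-cell protein extracts were prepared and protein was quantified by BCA assay. Equal protein amounts were loaded per lane for TXNIP immunoblotting.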"}, "[3]": {"tested_on": "polymerase II (Pol II) binding to the TXNIP promoter", "experiment": "Chromatin immunoprecipitation of Pol II in INS-1 cells", "assay_type": "cell-based, rat", "conditions": "ChIP", "method_in_brief": "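INS-1 cells crosslinked in 1% formaldehyde/PBS for 15 min, then quenched with glycine. Lysed in SDS/Triton buffer, pH 8.1, with protease inhibitors, and sonicated (10 × 30 s pulses). 500 µg precleared lysate incubated with 4 µg anti-Pol II antibody or control IgG overnight at 4°C; 1/10 kept as input. Complexes captured on Protein A-Sepharose for 3 h, then washed in lysis, wash, LiCl and TE buffers. Regions probed: E-box, upstream TXNIP and IRS2 site. n = 3 independent experiments.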"}, "TXNIP-deficient mice": {"tested_on": "TXNIP-deficient mice", "experiment": "SRI-37330 treatment of TXNIP-deficient mice", "assay_type": "in vivo, mouse"}, "db/db mice": {"tested_on": "db/db mice", "experiment": "Oral treatment of obese, diabetic db/db mice", "assay_type": "in vivo, mouse"}, "[4]": {"tested_on": "human islet gene expression", "experiment": "RNA sequencing of human islets", "assay_type": "cell-based", "conditions": "25 mM glucose, 1 μM", "method_in_brief": "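Human islets (IIDP; same-donor controls) held overnight at 5 mM glucose, then 24 h at 25 mM glucose with or without 1 µM test compound. RNA extracted with miRNeasy. Libraries prepared as TruSeq stranded mRNA and sequenced single-end at about 43 million reads/sample.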"}, "[5]": {"tested_on": "TXNIP mRNA expression in INS-1 cells", "experiment": "TXNIP mRNA expression by qRT-PCR in INS-1 cells", "assay_type": "cell-based", "conditions": "rat INS-1 cells, 25 mM glucose, 1 μM, 24 h, qPCR", "method_in_brief": "as §1"}, "L-type calcium channels": {"tested_on": "L-type calcium channels", "experiment": "Calcium channel blockade", "conditions": "in contrast to verapamil"}, "[6]": {"tested_on": "primary mouse hepatocytes", "experiment": "Hepatocyte cAMP production", "assay_type": "cell-based", "method_in_brief": "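Primary hepatocytes came from anesthetized lean chow-fed male C57BL/6J mice, liver-specific glucagon receptor knockout mice, or Txnip-deficient mice. They were plated on collagen at 3 × 10^5 cells/well in serum-free DMEM and left 4 h to attach. Medium was then changed and cells were exposed to graded test-compound concentrations with glucagon for 24h. Cells were washed twice in PBS and harvested in 0.1M HCl. Intracellular cAMP was measured by direct immunoassay; n = 3 independent experiments.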"}, "[7]": {"tested_on": "primary mouse hepatocytes", "experiment": "Gene expression by qRT-PCR in primary hepatocytes", "assay_type": "cell-based", "method_in_brief": "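Primary hepatocytes from male C57BL/6J, liver-specific glucagon receptor knockout or Txnip-deficient mice, seeded on collagen at 3×10^5 cells/well in serum-free DMEM. After 4 h attachment, medium changed and cells given varying test compound concentrations for 24 h. Pck1/G6pc read in the presence of glucagon. mRNA quantified by qRT-PCR; n = 3 for knockout hepatocytes.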"}, "[8]": {"tested_on": "TXNIP expression in human islets", "assay_type": "cell-based", "method_in_brief": "as §1"}, "[9]": {"tested_on": "C57BL/6J mice rendered diabetic by multiple low-dose STZ", "experiment": "Multiple low-dose STZ-induced diabetes in C57BL/6J mice", "assay_type": "in vivo, mouse"}, "[10]": {"tested_on": "primary mouse hepatocytes", "experiment": "Hepatocyte glucose output", "assay_type": "cell-based", "method_in_brief": "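Hepatocytes were isolated from male C57BL/6J, liver-specific GcgR-knockout or Txnip-deficient mice and plated on collagen at 3 × 10^5 cells/well in serum-free DMEM. After 4 h attachment, they were treated 24h with graded test-compound concentrations. For the last 6h, cells were washed twice in PBS and placed in serum-, glucose- and phenol red-free DMEM, with or without lactate (10 mM) and/or glucagon (100 nM). Medium glucose was read colorimetrically and normalized to total protein; n = 3–4 mice.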"}, "[11]": {"conditions": "GcgR−/−L hepatocytes, glucagon present"}}, "note": "“Also recorded” adds a separate entry of the source.", "data": [{"smiles": "CS(=O)(=O)NCC1CCCN(c2ncnc3ccc(C(F)(F)F)cc23)C1", "note": "(stereo not drawn) [SRI-37330, N-((1-(6-(trifluoromethyl)quinazolin-4-yl)piperidin-3-yl)methyl)methanesulfonamide]", "values": [{"measurement": "TXNIP expression in the context of high glucose", "setting": "[1]", "value": "significantly inhibit TXNIP expression"}, {"measurement": "glucagon content", "setting": "αTC1-6 alpha cells; 5 μM, 1h", "value": "did not lower proglucgon gene expression or glucagon content"}, {"measurement": "glucagon secretion", "setting": "αTC1-6 alpha cells; 5 μM, 1h", "value": "significantly lower glucagon secretion"}, {"measurement": "proglucagon gene expression", "setting": "αTC1-6 alpha cells; 5 μM, 24 h", "value": "did not lower proglucgon gene expression or glucagon content"}, {"measurement": "glucagon secretion in the context of low glucose", "setting": "αTC1-6 alpha cells; 1.67 mM glucose", "value": "no effect on glucagon secretion"}, {"measurement": "glucagon secretion maximally stimulated by arginine and norepinephrine", "setting": "αTC1-6 alpha cells; arginine 20 mM, norepinephrine 10 μM", "value": "no longer able to inhibit glucagon secretion"}, {"measurement": "effect on heterologous SV40 promoter coupled with the TXNIP E-box motif", "setting": "human TXNIP promoter", "value": "confer SRI-37330 responsiveness"}, {"measurement": "TXNIP protein levels", "setting": "[2]", "value": "inhibited TXNIP protein levels in a dose-dependent manner"}, {"measurement": "Pol II binding to the E-box motif region of the TXNIP promoter", "setting": "[3]", "value": "effectively inhibited"}, {"measurement": "Pol II binding to upstream TXNIP promoter region and to IRS2 site", "setting": "[3]", "value": "but not to an upstream TXNIP promoter region or to an established Pol II binding site"}, {"measurement": "glucose homeostasis and serum glucagon", "setting": "TXNIP-deficient mice", "value": "no longer able to further improve glucose homeostasis or lower serum glucagon levels"}, {"measurement": "serum glucagon levels", "setting": "TXNIP-deficient mice", "value": "even elevated"}, {"measurement": "hepatic steatosis (liver histology)", "setting": "db/db mice; db/db mice", "value": "dramatically improved the severe steatosis"}, {"measurement": "alpha cell mass", "setting": "db/db mice; db/db mice, islet morphometry", "value": "small, but significant decline in alpha cell mass"}, {"measurement": "alpha cell number", "setting": "db/db mice; db/db mice, islet morphometry", "value": "clear trend towards lower alpha cell number"}, {"measurement": "beta cell mass and number", "setting": "db/db mice; db/db mice, islet morphometry", "value": "remained unchanged"}, {"measurement": "fasting blood glucose", "setting": "db/db mice; db/db mice, oral", "value": "significantly downregulated"}, {"measurement": "fasting serum glucagon", "setting": "db/db mice; db/db mice, oral", "value": "significant downregulate"}, {"measurement": "fasting serum insulin", "setting": "db/db mice; db/db mice, oral", "value": "remained unchanged"}, {"measurement": "body weight", "setting": "db/db mice; db/db mice, oral, 4 weeks", "value": "did not affect body weights"}, {"measurement": "non-fasting blood glucose", "setting": "db/db mice; db/db mice, oral, 4 weeks", "value": "decreased significantly within 3 days of starting SRI-37330 treatment and returned to euglycemic levels"}, {"measurement": "effectiveness by oral gavage twice a day", "setting": "db/db mice; obesity-induced diabetes, gavage 12 h apart", "value": "confirmed its effectiveness in obesity- as well as STZ-induced diabetes"}, {"measurement": "BCL2L1 expression", "setting": "[4]; confirmed by qRT-PCR", "value": "upregulated"}, {"measurement": "CTGF expression", "setting": "[4]; confirmed by qRT-PCR", "value": "upregulated"}, {"measurement": "IGF-1R expression", "setting": "[4]; confirmed by qRT-PCR", "value": "upregulated"}, {"measurement": "MAFA expression", "setting": "[4]; confirmed by qRT-PCR", "value": "upregulated"}, {"measurement": "MLXIPL expression", "setting": "[4]; confirmed by qRT-PCR", "value": "downregulated"}, {"measurement": "NLRP1 expression", "setting": "[4]; confirmed by qRT-PCR", "value": "lower expression"}, {"measurement": "general transcription", "setting": "[4]; three donors, 24 h, RNA sequencing", "value": "does not inhibit general transcription"}, {"measurement": "TXNIP expression in the context of high glucose", "setting": "[5]", "value": "significantly inhibit TXNIP expression"}, {"measurement": "calcium channel blocker activity", "setting": "L-type calcium channels", "value": "not a calcium channel blocker"}, {"measurement": "cAMP production", "setting": "[6]; [11]", "value": "no longer able to inhibit hepatocyte glucose output or cAMP production"}, {"measurement": "glucagon-induced cAMP production", "setting": "[6]; primary hepatocytes of TXNIP-deficient mice", "value": "maintained its ability to block glucose output and glucagon-induced cAMP production"}, {"measurement": "glucagon-induced production of cAMP", "setting": "[6]; wild-type primary hepatocytes, 24h, glucagon", "value": "significantly downregulated in a dose-dependent manner"}, {"measurement": "effect on glucagon-induced expression of Pck1 and G6pc", "setting": "[7]; primary hepatocytes of liver-specific glucagon receptor knockout mice (GcgR−/−L)", "value": "completely blunted"}, {"measurement": "glucagon-induced expression of Pck1 and G6pc", "setting": "[7]; primary hepatocytes of wild-type C57BL/6J mice, 5 μM, 24h", "value": "inhibited"}, {"measurement": "TXNIP signaling genes in primary hepatocytes or livers", "setting": "[7]; primary hepatocytes or livers of treated mice", "value": "not affected"}, {"measurement": "expression of other arrestin genes ARRB1 and ARRDC3 and of thioredoxin", "setting": "[8]; human islets, qRT-PCR, negative controls", "value": "not affected"}, {"measurement": "TXNIP expression in the context of high glucose", "setting": "[8]; isolated human islets, 25 mM glucose, 1 μM, 24 h", "value": "significantly inhibit TXNIP expression"}, {"measurement": "urine glucose, fold lower than in untreated or empagliflozin-treated animals", "setting": "[9]; STZ mice", "value": "more than 10 fold"}, {"measurement": "blood glucose control compared to metformin or empagliflozin", "setting": "[9]; STZ mice, drinking water", "value": "slightly better blood glucose control than metformin or empagliflozin"}, {"measurement": "body weight at the end of the experiment", "setting": "[9]; STZ mice, vs untreated", "value": "higher body weight"}, {"measurement": "fasting blood glucose", "setting": "[9]; STZ mice, vs untreated", "value": "lower fasting blood glucose"}, {"measurement": "fasting serum insulin", "setting": "[9]; STZ mice, vs untreated", "value": "higher; also recorded: almost two-fold elevation"}, {"measurement": "serum triglycerides", "setting": "[9]; STZ mice, only treatment with this effect", "value": "significantly lower serum triglycerides"}, {"measurement": "fasting serum glucagon, fold lower than untreated", "setting": "[9]; STZ-diabetic mice", "value": 3.6, "unit": "fold"}, {"measurement": "effectiveness by oral gavage twice a day", "setting": "[9]; STZ-induced diabetes, gavage 12 h apart", "value": "confirmed its effectiveness in obesity- as well as STZ-induced diabetes"}, {"measurement": "dose-dependence of glucose lowering", "setting": "[9]; oral gavage twice a day", "value": "dose-dependence of the glucose-lowering effects"}, {"measurement": "hepatocyte glucose output", "setting": "[10]; [11]", "value": "no longer able to inhibit hepatocyte glucose output or cAMP production"}, {"measurement": "glucose output", "setting": "[10]; primary hepatocytes of TXNIP-deficient mice, glucagon present", "value": "maintained its ability to block glucose output and glucagon-induced cAMP production"}, {"measurement": "basal or stimulated glucose output in the absence of glucagon", "setting": "[10]; wild-type primary hepatocytes, 24h, no substrate or lactate", "value": "did not affect basal or stimulated glucose output"}]}]}
